What was measured:
[1] = tested on: p70S6 kinase phosphorylation at Thr389; assay: p70S6K phosphorylation at Thr389 in peripheral blood lymphocytes; format: in vivo, human
Outline: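 Sirolimus-alone study only, oral weekly dosing. Blood drawn before dosing at baseline, week 1 day 2 and day 4, week 2 day 1, week 5 day 1. CD3+ cells enriched after density centrifugation, cryopreserved, then given medium or PMA (0.5 µg/ml) plus ionomycin (0.025 µg/ml), 1 hr, 37 °C. Western blot for phospho-Thr389 and total p70S6K, densitometry, cohort means, paired t-test. Indirect response model with rebound (kin, kout; baseline 100%), FOCE with interaction.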

[2] = Tumor response by RECIST 1.0; format: in vivo, human
Adverse events = format: in vivo, human
[3] = oral multiple dosing; ref [17]–[19]; cited from earlier work
[4] = indirect response model with rebound
[5] = three studies collectively, 138 subjects

## CO[C@H]1C[C@@H]2CC[C@@H](C)[C@@](O)(O2)C(=O)C(=O)N2CCCC[C@H]2C(=O)O[C@H]([C@H](C)C[C@@H]2CC[C@@H](O)[C@H](OC)C2)CC(=O)[C@H](C)/C=C(\C)[C@@H](O)[C@@H](OC)C(=O)[C@H](C)C[C@H](C)/C=C/C=C/C=C/1C [Sirolimus]
[1]; 10 mg weekly dose, 1 week after the initial dose (data not shown)
  phospho-p70S6K activity: suppressed
[1]; 48 hours after administration, all dose levels, sirolimus alone study, p = 0.006
  phospho-p70S6K in peripheral T cells: inhibition
[1]; [4]
  kout (first-order rate constant for loss of phospho-p70S6K), typical value: 0.05
  krebound, typical value: 11.3 mL/ng
[1]; indirect response model with rebound, baseline phosphorylation 100%
  kin (zero-order rate constant for gain of phospho-p70S6K), typical value: 5.5
[1]; sirolimus alone study
  Rebound effect on phospho-p70S6K (levels exceeded baseline at later time points), subjects: six out of twelve
[2]; collective studies, patient with epithelioid hemangioendothelioma with hepatic metastases
  Partial response: One partial response
[2]; per study
  Stable disease, number of subjects: 16
  Stable disease, percent of subjects: 40%
Adverse events; Sirolimus Alone 10mg
  Altered taste (adverse event): 1
  Anemia (adverse event): 3
  Anorexia (adverse event): 1
  Diarrhea (adverse event): 1
  Elevated Transaminases (adverse event): 1
  Fatigue (adverse event): 2
  Hyperlipidemia (adverse event): 2
  Infection (adverse event): 1
  Lymphopenia (adverse event): 3
  Lymphopenia, grade 3 or 4: 2
  Mucocutaneous dryness (adverse event): 1
  Mucositis (adverse event): 2
  Nausea (adverse event): 3
  Paresthesia (adverse event): 1
  Rash (adverse event): 1
  Vomiting (adverse event): 2
Adverse events; Sirolimus Alone 20mg
  Altered taste (adverse event): 1
  Anemia (adverse event): 5
  Anorexia (adverse event): 1
  Decreased platelets (adverse event): 1
  Diarrhea (adverse event): 5
  Dyspnea (adverse event): 1
  Elevated Transaminases (adverse event): 4
  Fatigue (adverse event): 4
  Hyperglycemia (adverse event): 6
  Hyperlipidemia (adverse event): 4
  Hypoxia (adverse event): 2
  Infection (adverse event): 1(1)
  Infection, grade 3 or 4: 1(1)
  Lymphopenia (adverse event): 4
  Lymphopenia, grade 3 or 4: 1
  Mucositis (adverse event): 1
  Nausea (adverse event): 2
  Pneumonia (adverse event): 2(2)
  Pneumonia, grade 3 or 4: 2(2)
Adverse events; Sirolimus Alone 30mg
  Anemia (adverse event): 3
  Anorexia (adverse event): 1(1)
  Anorexia, grade 3 or 4: 1(1)
  Decreased platelets (adverse event): 1
  Diarrhea (adverse event): 2
  Elevated Transaminases (adverse event): 2
  Fatigue (adverse event): 1
  Fever (adverse event): 2
  Hyperglycemia (adverse event): 6
  Hyperlipidemia (adverse event): 3
  Hyperlipidemia, grade 3 or 4: 1
  Hypertension (adverse event): 1
  Infection (adverse event): 1(1)
  Infection, grade 3 or 4: 1(1)
  Lymphopenia (adverse event): 3
  Lymphopenia, grade 3 or 4: 1
  Mucocutaneous dryness (adverse event): 1
  Nausea (adverse event): 4
  Nausea, grade 3 or 4: 1
  Pneumonia (adverse event): 1
  Rash (adverse event): 1
  Vomiting (adverse event): 2
Adverse events; Sirolimus Alone 30mg (4h)
  Decreased platelets (adverse event): 1
  Diarrhea (adverse event): 4
  Elevated Transaminases (adverse event): 1
  Fatigue (adverse event): 1
  Hyperglycemia (adverse event): 1
  Leukopenia (adverse event): 2
  Nausea (adverse event): 2
  Vomiting (adverse event): 2
Adverse events; Sirolimus Alone 30mg (24h)
  Diarrhea (adverse event): 2
  Infection (adverse event): 1(1)
  Infection, grade 3 or 4: 1(1)
  Mucositis (adverse event): 1
  Nausea (adverse event): 1
  Rash (adverse event): 1
Adverse events; Sirolimus Alone 45mg (24h)
  Anorexia (adverse event): 1
  Diarrhea (adverse event): 3
  Diarrhea, grade 3 or 4: 1
  Hyperglycemia (adverse event): 1
  Mood Alteration (adverse event): 1
  Nausea (adverse event): 2
  Vomiting (adverse event): 4
Adverse events; Sirolimus Alone 60mg
  Anorexia (adverse event): 3
  Decreased platelets (adverse event): 1
  Diarrhea (adverse event): 6
  Diarrhea, grade 3 or 4: 1
  Elevated Transaminases (adverse event): 1
  Fatigue (adverse event): 5
  Fever (adverse event): 1
  Hyperglycemia (adverse event): 4
  Hyperlipidemia (adverse event): 6
  Hyperlipidemia, grade 3 or 4: 1
  Infection (adverse event): 1
  Lymphopenia (adverse event): 3
  Nausea (adverse event): 6
  Rash (adverse event): 1
  Vomiting (adverse event): 5
  Weight Loss (adverse event): 4
Adverse events; Total (n=138)
  Altered taste (adverse event): 5
  Anemia (adverse event): 46
  Anemia, grade 3 or 4: 5
  Anorexia (adverse event): 32
  Anorexia, grade 3 or 4: 1
  Decreased platelets (adverse event): 22
  Diarrhea (adverse event): 58
  Diarrhea, grade 3 or 4: 3
  Dyspnea (adverse event): 6
  Dyspnea, grade 3 or 4: 1
  Edema (adverse event): 5
  Edema, grade 3 or 4: 1
  Elevated Creatinine (adverse event): 1
  Elevated Transaminases (adverse event): 23
  Elevated Transaminases, grade 3 or 4: 2
  Epistaxis (adverse event): 1
  Fatigue (adverse event): 46
  Fatigue, grade 3 or 4: 3
  Fever (adverse event): 4
  Hand & Foot Syndrome (adverse event): 2
  Hyperglycemia (adverse event): 72
  Hyperglycemia, grade 3 or 4: 7
  Hyperlipidemia (adverse event): 59
  Hyperlipidemia, grade 3 or 4: 3
  Hypertension (adverse event): 2
  Hypocalcemia (adverse event): 2
  Hypoglycemia (adverse event): 1(1)
  Hypoglycemia, grade 3 or 4: 1(1)
  Hypoxia (adverse event): 2
  Infection (adverse event): 14
  Infection, grade 3 or 4: 4
  Leukopenia (adverse event): 17
  Lymphopenia (adverse event): 56
  Lymphopenia, grade 3 or 4: 14
  Mood Alteration (adverse event): 2
  Mucocutaneous dryness (adverse event): 6
  Mucositis (adverse event): 17
  Myalgia (adverse event): 3
  Nail Changes (adverse event): 1(1)
  Nail Changes, grade 3 or 4: 1(1)
  Nausea (adverse event): 48
  Nausea, grade 3 or 4: 2
  Neutropenia (adverse event): 7
  Paresthesia (adverse event): 2
  Pleural Effusion (adverse event): 1
  Pneumonia (adverse event): 5
  Pneumonia, grade 3 or 4: 4
  Pruritis (adverse event): 6
  Rash (adverse event): 14
  Vomiting (adverse event): 33
  Vomiting, grade 3 or 4: 1
  Weight Loss (adverse event): 15
Adverse events; [5]
  Hyperglycemia, subjects with toxicity: 52%
  Hyperlipidemia, subjects with toxicity: 43%
  Lymphopenia, subjects with toxicity: 41%
[3]
  volume of distribution: 12 L/kg

Reference: PMC4410974 (Clinical cancer research : an official journal of the …, 2012)
